One compound from ChEMBL document CHEMBL5705897, “Characterization of WZ4003 and HTH-01-015 as selective inhibitors of the LKB1-tumour-suppressor-activated NUAK kinases” (Biochem J, 2014) can be followed below.

The target of assay [1] is Serine/threonine-protein kinase BRSK2 (Homo sapiens) (UniProt Q8IWQ3). Put plainly: Inhibition of recombinant human N-terminal His6-tagged BRSK2 (2 to 674 residues) expressed in baculovirus infected Sf21 cells assessed as remaining activity at 1 uM using KKLNRTLSFAEPG as substrate incubated for 30 mins in presence of [gamma-33P]ATP by filter binding method relative to control. An outline of the steps: (§1)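 Screened at the International Centre for Protein Kinase Profiling against a 140-kinase panel, with inhibitor at 0.1 or 1 μM; activity expressed as percentage of DMSO control reactions, mean of triplicate reactions.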

Assay [2] deals with MAP kinase-interacting serine/threonine-protein kinase 2 (Homo sapiens) (UniProt Q9HBH9). The assay is described as follows: Inhibition of recombinant human N-terminal GST/C-terminal His6-tagged MNK2alpha (2 to 465 residues) expressed in Escherichia coli assessed as remaining activity at 1 uM using eIF4E as substrate incubated for 30 mins in presence of [gamma-33P]ATP by filter binding method relative to control. An outline of the steps: as §1

For assay [3], the target named is MAP/microtubule affinity-regulating kinase 3 (Homo sapiens) (UniProt P27448). Put plainly: Inhibition of recombinant human N-terminal His6-tagged MARK3 (2 to 729 residues) expressed in baculovirus infected Sf21 cells assessed as remaining activity at 1 uM using CHKtide as substrate incubated for 30 mins in presence of [gamma-33P]ATP by filter binding method relative to control. An outline of the steps: as §1
Chain of MAP/microtubule affinity-regulating kinase 3 (Homo sapiens) (P27448 whole entry, looked up, the tested form may be a part): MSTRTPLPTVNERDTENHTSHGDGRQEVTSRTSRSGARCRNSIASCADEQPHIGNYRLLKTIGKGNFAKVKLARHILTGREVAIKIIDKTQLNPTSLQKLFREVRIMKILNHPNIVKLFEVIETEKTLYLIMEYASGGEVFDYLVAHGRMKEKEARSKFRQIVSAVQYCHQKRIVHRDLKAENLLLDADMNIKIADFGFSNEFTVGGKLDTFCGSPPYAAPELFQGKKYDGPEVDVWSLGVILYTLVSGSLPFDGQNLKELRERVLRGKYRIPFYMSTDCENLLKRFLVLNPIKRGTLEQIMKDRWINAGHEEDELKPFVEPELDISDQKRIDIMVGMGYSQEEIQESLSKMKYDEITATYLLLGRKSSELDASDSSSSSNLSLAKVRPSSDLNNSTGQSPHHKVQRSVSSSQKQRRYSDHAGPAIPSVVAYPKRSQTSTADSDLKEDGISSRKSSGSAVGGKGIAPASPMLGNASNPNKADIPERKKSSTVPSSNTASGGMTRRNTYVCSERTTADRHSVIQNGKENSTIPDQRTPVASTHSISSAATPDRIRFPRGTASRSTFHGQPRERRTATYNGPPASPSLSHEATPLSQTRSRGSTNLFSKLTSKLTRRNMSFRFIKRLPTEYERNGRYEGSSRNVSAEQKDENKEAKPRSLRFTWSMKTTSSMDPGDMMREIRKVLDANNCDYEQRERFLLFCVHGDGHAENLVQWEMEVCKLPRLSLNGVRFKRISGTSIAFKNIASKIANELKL

Chain of Serine/threonine-protein kinase BRSK2 (Homo sapiens) (Q8IWQ3 whole entry, the tested form may be a part): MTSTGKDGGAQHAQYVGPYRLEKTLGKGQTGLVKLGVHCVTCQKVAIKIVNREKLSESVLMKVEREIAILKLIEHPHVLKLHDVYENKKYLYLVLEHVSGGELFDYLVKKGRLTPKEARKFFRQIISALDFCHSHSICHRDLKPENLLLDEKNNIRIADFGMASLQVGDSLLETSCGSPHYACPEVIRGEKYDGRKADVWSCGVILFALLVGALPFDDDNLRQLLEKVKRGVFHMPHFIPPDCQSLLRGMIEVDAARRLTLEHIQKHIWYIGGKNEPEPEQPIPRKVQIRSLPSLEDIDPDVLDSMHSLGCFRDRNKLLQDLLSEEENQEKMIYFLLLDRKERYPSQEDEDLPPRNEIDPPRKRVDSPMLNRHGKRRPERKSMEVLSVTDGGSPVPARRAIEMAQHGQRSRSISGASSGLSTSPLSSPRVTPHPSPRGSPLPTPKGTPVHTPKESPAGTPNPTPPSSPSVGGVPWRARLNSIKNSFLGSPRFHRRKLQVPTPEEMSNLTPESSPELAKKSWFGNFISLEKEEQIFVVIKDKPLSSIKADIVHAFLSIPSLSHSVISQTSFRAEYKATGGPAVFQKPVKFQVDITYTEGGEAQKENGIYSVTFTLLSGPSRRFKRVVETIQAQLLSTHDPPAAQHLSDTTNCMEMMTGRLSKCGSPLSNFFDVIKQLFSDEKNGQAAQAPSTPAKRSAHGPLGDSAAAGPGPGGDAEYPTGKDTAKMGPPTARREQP
Chain of MAP kinase-interacting serine/threonine-protein kinase 2 (Homo sapiens) (Q9HBH9 whole entry, looked up, the tested form may be a part): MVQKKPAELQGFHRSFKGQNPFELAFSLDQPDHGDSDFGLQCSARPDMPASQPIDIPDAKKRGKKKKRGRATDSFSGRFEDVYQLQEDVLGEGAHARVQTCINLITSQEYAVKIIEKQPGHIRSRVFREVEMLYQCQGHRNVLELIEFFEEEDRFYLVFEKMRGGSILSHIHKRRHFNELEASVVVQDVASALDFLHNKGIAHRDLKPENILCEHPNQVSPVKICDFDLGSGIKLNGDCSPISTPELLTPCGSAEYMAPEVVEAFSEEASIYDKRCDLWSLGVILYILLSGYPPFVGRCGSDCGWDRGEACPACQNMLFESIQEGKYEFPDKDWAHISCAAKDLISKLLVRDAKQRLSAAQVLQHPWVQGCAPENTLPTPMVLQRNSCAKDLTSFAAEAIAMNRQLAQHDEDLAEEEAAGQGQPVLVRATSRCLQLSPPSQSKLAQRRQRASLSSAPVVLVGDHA

For the compound `CCC(=O)Nc1cccc(Oc2nc(Nc3ccc(N4CCN(C)CC4)cc3OC)ncc2Cl)c1`, the Activity in assay [1] is 75%; in assay [2] it was 84%; in assay [3] it was 51%.
